From ChEMBL document CHEMBL1154873, “Synthesis and evaluation of the alpha-glucosidase inhibitory activity of 3-[4-(phenylsulfonamido)benzoyl]-2H-1-benzopyran-2-one derivatives” (Eur J Med Chem, 2010)

Assay: inhibition of yeast alpha-glucosidase pretreated for 10 mins before maltose challenge measured after 10 mins
Set-up: species or system Saccharomyces cerevisiae
How it was run: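 0.02 U α-glucosidase with compound in 67 mM potassium phosphate, pH 6.8, preincubated 37 °C 10 min. 0.1 M maltose added, then room temperature 10 min. Glucose detected colorimetrically at A490 against no-compound and no-enzyme/no-compound blanks. Compounds giving over 50% inhibition were retested at eight threefold-diluted concentrations in duplicate, and IC50 was derived by curve fitting.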

SMILES | IC50 [µM]
O=C(c1ccc(NS(=O)(=O)c2ccccc2)cc1)c1cc2cc(Cl)ccc2oc1=O | > 30
COc1cc2cc(C(=O)c3ccc(NS(=O)(=O)c4ccccc4)cc3)c(=O)oc2cc1OC | > 30
Cc1ccc(S(=O)(=O)Nc2ccc(C(=O)c3cc4cc(Br)ccc4oc3=O)cc2)cc1 | > 30
O=C(c1ccc(NS(=O)(=O)c2ccccc2)cc1)c1cc2ccccc2oc1=O | 3.28
O=C(c1ccc(NS(=O)(=O)c2ccccc2)cc1)c1cc2ccc(O)cc2oc1=O | 5.77
Cc1ccc(S(=O)(=O)Nc2ccc(C(=O)c3cc4cc(Br)cc(Br)c4oc3=O)cc2)cc1 | 7.73
Cc1ccc(S(=O)(=O)Nc2ccc(C(=O)c3cc4cc(C(C)(C)C)cc(C(C)(C)C)c4oc3=O)cc2)cc1 | 10.1
COc1ccc2cc(C(=O)c3ccc(NS(=O)(=O)c4ccc(C)cc4)cc3)c(=O)oc2c1 | > 30
Cc1ccc(S(=O)(=O)Nc2ccc(C(=O)c3cc4ccc(O)cc4oc3=O)cc2)cc1 | 1.12
O=C(c1ccc(NS(=O)(=O)c2ccccc2)cc1)c1cc2cc(Br)ccc2oc1=O | > 30
O=C(c1ccc(NS(=O)(=O)c2ccccc2)cc1)c1cc2cc(Br)cc(Br)c2oc1=O | > 30
CC(C)(C)c1cc(C(C)(C)C)c2oc(=O)c(C(=O)c3ccc(NS(=O)(=O)c4ccccc4)cc3)cc2c1 | 7.13
COc1ccc2cc(C(=O)c3ccc(NS(=O)(=O)c4ccccc4)cc3)c(=O)oc2c1 | > 30
Cc1ccc(S(=O)(=O)Nc2ccc(C(=O)c3cc4ccccc4oc3=O)cc2)cc1 | 3.58
Cc1ccc(S(=O)(=O)Nc2ccc(C(=O)c3cc4cc(F)ccc4oc3=O)cc2)cc1 | 4.6
Cc1ccc(S(=O)(=O)Nc2ccc(C(=O)c3cc4cc(Cl)ccc4oc3=O)cc2)cc1 | 26.7
CCN(CC)c1ccc2cc(C(=O)c3ccc(NS(=O)(=O)c4ccc(C)cc4)cc3)c(=O)oc2c1 | 0.347
COc1cc2cc(C(=O)c3ccc(NS(=O)(=O)c4ccc(C)cc4)cc3)c(=O)oc2cc1O | 0.0645
COc1cc2cc(C(=O)c3ccc(NS(=O)(=O)c4ccc(C)cc4)cc3)c(=O)oc2cc1OC | 5.59
O=C(c1ccc(NS(=O)(=O)c2ccccc2)cc1)c1cc2cc(F)ccc2oc1=O | 7.18
CCN(CC)c1ccc2cc(C(=O)c3ccc(NS(=O)(=O)c4ccccc4)cc3)c(=O)oc2c1 | 0.294
COc1cc2cc(C(=O)c3ccc(NS(=O)(=O)c4ccccc4)cc3)c(=O)oc2cc1O | 0.199
